{"data": "Measurements pooled from the literature", "KCNA1": "Potassium voltage-gated channel subfamily A member 1 (KCNA1, Homo sapiens, UniProt Q09470)", "note": "Compare with care: the assays were run in different laboratories."}
{"Structure (SMILES)": "Cc1cc([C@@H](C)Nc2ccccc2C(=O)O)c2nc(N3CCC(F)(F)CC3)c(C#N)c(=O)n2c1", "target": "Cyclin-dependent kinase 3 (CDK3, Homo sapiens, UniProt Q00526)", "test": "binding, competition with immobilised ligand", "conditions": "1 µM", "endpoint": "remaining binding", "result": "75%"}
{"Structure (SMILES)": "CC12CC3CC(C)(C1)CC(N)(C3)C2", "target": "KCNA1", "test": "ion current, inhibitor, patch clamp", "conditions": "30 µM", "endpoint": "inhibition", "result": "45.8%"}
{"Structure (SMILES)": "CNc1ncc2c(/C=C/C(=O)N3CCC(OC)CC3)nn(Cc3cccc(C(F)(F)F)c3)c2n1", "target": "Serine/threonine-protein kinase 38-like (STK38L, Homo sapiens, UniProt Q9Y2H1)", "test": "enzyme activity, inhibitor, radiometric", "conditions": "1 µM", "endpoint": "remaining activity", "result": "90%"}
{"Structure (SMILES)": "Cn1c(=O)c2[nH]cnc2n(C)c1=O", "target": "KCNA1", "test": "ion current, inhibitor, patch clamp", "conditions": "3 µM", "endpoint": "inhibition", "result": "1.92%"}
{"Structure (SMILES)": "COc1cc(-c2cncc3c2CN(C)Cc2cc(N4CCNCC4)ccc2-3)cc(OC)c1OC", "target": "Cyclin-dependent kinase 3, with cyclin E (CDK3, Homo sapiens, UniProt Q00526)", "test": "enzyme activity, inhibitor", "conditions": "1 µM", "endpoint": "remaining activity", "result": "118%"}
{"Structure (SMILES)": "CNCCCC12CCC(c3ccccc31)c1ccccc12", "target": "KCNA1", "test": "ion current, inhibitor, patch clamp", "conditions": "30 µM", "endpoint": "inhibition", "result": "50.2%"}
{"Structure (SMILES)": "C=CC(=O)N1CCC(COCC(=O)N2CCN(c3nc(-c4cnc(N)nc4C(F)F)nc(N4CCOC[C@@H]4C)n3)CC2)CC1", "target": "Dual specificity protein kinase CLK2 (CLK2, Homo sapiens, UniProt P49760)", "test": "binding, competition with immobilised ligand", "conditions": "1 µM", "endpoint": "remaining binding", "result": "79%"}
{"Structure (SMILES)": "COc1ccc(S(=O)(=O)N(CC(=O)NO)CC(C)C)cc1", "target": "Collagenase 3 (MMP13, Homo sapiens, UniProt P45452)", "test": "enzyme activity, inhibitor", "conditions": "0.5 µM", "endpoint": "inhibition", "result": "51.2%"}
{"Structure (SMILES)": "CC[C@H](C)[C@H](NC(=O)[C@H](CCC(N)=O)NC(=O)[C@H](CCCNC(=N)N)NC(=O)[C@H](CO)NC(=O)[C@H](Cc1c[nH]cn1)NC(=O)[C@@H]1CCCN1C(=O)[C@H](C)NC(=O)[C@H](CO)NC(=O)[C@H](CC(C)C)NC(=O)CNC(=O)[C@@H]1CCCN1C(=O)[C@H](CCC(N)=O)NC(=O)[C@H](CCC(N)=O)NC(=O)[C@H](CCCNC(=N)N)NC(=O)[C@H](CO)NC(=O)CNC(=O)[C@H](CO)NC(=O)[C@H](CO)NC(=O)[C@H](CCC(=O)O)NC(=O)[C@@H]1CCCN1C(=O)[C@@H]1CCCN1C(=O)[C@@H]1CCCN1C(=O)[C@H](CO)NC(=O)[C@H](CC(C)C)NC(=O)[C@H](CO)NC(=O)[C@@H](NC(=O)CN)[C@@H](C)O)C(=O)N1CCC[C@H]1C(=O)N[C@@H](C)C(=O)N1CCC[C@H]1C(=O)N[C@@H](CCC(N)=O)C(=O)NCC(=O)N[C@@H](C)C(=O)N[C@H](C(=O)N[C@@H](CC(C)C)C(=O)N[C@H](C(=O)N[C@@H](CCC(N)=O)C(=O)N[C@@H](CCCNC(=N)N)C(=O)N[C@@H](CCC(=O)O)C(=O)N[C@@H](CCCCN)C(=O)N[C@@H](CC(=O)O)C(=O)N[C@@H](CC(C)C)C(=O)N1CCC[C@H]1C(=O)N[C@@H](CC(N)=O)C(=O)N[C@@H](Cc1ccc(O)cc1)C(=O)N[C@@H](CC(N)=O)C(=O)N[C@@H](Cc1c[nH]c2ccccc12)C(=O)N[C@@H](CC(N)=O)C(=O)N[C@@H](CO)C(=O)N[C@@H](Cc1ccccc1)C(=O)NCC(=O)N[C@@H](CC(C)C)C(=O)N[C@@H](CCCNC(=N)N)C(=O)N[C@@H](Cc1ccccc1)C(N)=O)C(C)C)C(C)C", "target": "KiSS-1 receptor (KISS1R, Homo sapiens, UniProt Q969F8, N119A)", "test": "inositol phosphate, agonist", "test system": "HEK293", "endpoint": "Emax", "result": "93.6%"}
